Results taken from ChEMBL document CHEMBL1131568, “Intensely potent doxorubicin analogues: structure-activity relationship” (J Med Chem, 1998).

What was measured:
CHO [1] = assay: Drug concentration that inhibit cell growth by 50% compared to un treated control cultures of CHO cells (for 6 days at 37 degree Centigrade); format: functional, cell-based; conditions: Cricetulus griseus, 144 h
Method in brief: (§1)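 Exponentially growing cells, seeded at 1.5×10^4 cells/mL in McCoy's 5A with 10% FCS, exposed to drug over 2×10^-5 to 2×10^-12 M for 6 days at 37 °C. Cells fixed in 10% formaldehyde, stained with 0.1% crystal violet, and counted by inverted phase-contrast microscopy. IC50 taken from dose-response curves of surviving fraction versus untreated controls; mean of duplicates.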

Mus musculus [2] = organism: Mus musculus; assay: Compound was tested for the drug concentration that inhibited cell growth by 50% compared to un treated control cultures of Panc 02 cells; format: functional, cell-based; conditions: Panc02; method in brief: as §1
CHO [3] = assay: Compound was tested for the drug concentration that inhibited cell growth by 50% compared to un treated control cultures of CHO /DOX cell line; format: functional, cell-based; conditions: Cricetulus griseus; method in brief: as §1
[4] = Compound was tested for the drug concentration that inhibited cell growth by 50% compared to un treated control cultures of CA 755 cells(murine carcinoma 755 cells); format: functional, Mus musculus; method in brief: as §1
[5] = Compound was tested for the drug concentration that inhibited cell growth by 50% compared to untreated control cultures of CA 755 cells(murine carcinoma 755 cells); format: functional; conditions: Mus musculus; method in brief: as §1
Mus musculus [6] = organism: Mus musculus; assay: Compound was tested for the drug concentration that inhibited cell growth by 50% compared to untreated control cultures of Panc 02 cells; format: functional, cell-based; conditions: Panc02; method in brief: as §1

Compound | IC50 (CHO [1]) [nM] | IC50 (Mus musculus [2]) [nM] | IC50 (CHO [3]) [nM] | IC50 [4] [nM] | IC50 [5] [nM] | IC50 (Mus musculus [6]) [nM]
COc1cccc2c1C(=O)c1c(O)c3c(c(O)c1C2=O)CC(O)(C(=O)CO)CC3OC1CC(NCCCCCOC(C)=O)C(O)C(C)O1 (stereo not given) | 83 | 67 | 350 | 140 | – | –
CCCCCNC1CC(OC2CC(O)(C(=O)CO)Cc3c(O)c4c(c(O)c32)C(=O)c2c(OC)cccc2C4=O)OC(C)C1O (stereo not given) | – | 100 | – | 33 | – | –
COc1cccc2c1C(=O)c1c(O)c3c(c(O)c1C2=O)CC(O)(C(=O)CO)CC3OC1CC(NCCCCCCCC(OC(C)=O)OC(C)=O)C(O)C(C)O1 (stereo not given) | 250 | 110 | 170 | 14 | – | –
COc1cccc2c1C(=O)c1c(O)c3c(c(O)c1C2=O)C[C@@](O)(C(=O)CO)C[C@@H]3O[C@H]1C[C@H](N)[C@H](O)[C@H](C)O1 [DOXORUBICIN] | – | – | – | – | 14 | 65
COc1cccc2c1C(=O)c1c(O)c3c(c(O)c1C2=O)CC(O)(C(=O)CO)CC3OC1CC(NCCCOCCC(OC(C)=O)OC(C)=O)C(O)C(C)O1 (stereo not given) | 100 | 80 | 210 | 90 | – | –
COc1cccc2c1C(=O)c1c(O)c3c(c(O)c1C2=O)CC(O)(C(=O)CO)CC3OC1CC(N(C)CCCCC(OC(C)=O)OC(C)=O)C(O)C(C)O1 (stereo not given) | 65 | 140 | 185 | 130 | – | –
COc1cccc2c1C(=O)c1c(O)c3c(c(O)c1C2=O)CC(O)(C(=O)CO)CC3OC1CC(NCCC(C)(C)C(OC(C)=O)OC(C)=O)C(O)C(C)O1 (stereo not given) | 120 | 95 | 290 | 90 | – | –
COc1cccc2c1C(=O)c1c(O)c3c(c(O)c1C2=O)CC(O)(C(=O)CO)CC3OC1CC(NCCCC(=O)O)C(O)C(C)O1 (stereo not given) | 203 | 240 | 950 | 150 | – | –
COc1cccc2c1C(=O)c1c(O)c3c(c(O)c1C2=O)CC(O)(C(=O)CO)CC3OC1CC(NCCCCCC(OC(C)=O)OC(C)=O)C(O)C(C)O1 (stereo not given) | 26 | 14 | 13 | 3.1 | – | –
COc1cccc2c1C(=O)c1c(O)c3c(c(O)c1C2=O)CC(O)(C(=O)CO)CC3OC1CC(NCCOCCC(OC(C)=O)OC(C)=O)C(O)C(C)O1 (stereo not given) | 55 | 60 | 96 | – | – | –
